Results: ChEMBL document CHEMBL4152192, “Synthesis and anticancer activity evaluation of novel azacalix[2]arene[2]pyrimidines” (Eur J Med Chem, 2018)
Values belong to the compound of their own block, whether it stands above or below them. Activity calls are given as the source filed them. No cut-off for these calls is given here.

What was measured:
[1] = system: MCF7; experiment: Antiproliferative activity against human MCF7 cells after 72 hrs by CCK-8 assay; format: functional, cell-based; conditions: MCF7, 72 h
Summary of the method: (§1)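 Cells seeded at 5 × 10³/well; A549, MCF7 and SH-SY5Y grown in DMEM, CNE and L-02 in RPMI-1640 (10% FBS, pen/strep, 37 °C, 5% CO₂). Compounds in DMSO, diluted in medium; 72 h exposure versus DMSO vehicle. CCK-8 absorbance read at 450 nm; viability taken as treated/control absorbance, IC₅₀ from curve fit. Triplicate wells, three independent experiments.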

[2] = system: SH-SY5Y; experiment: Antiproliferative activity against human SH-SY5Y cells after 72 hrs by CCK-8 assay; format: functional, cell-based; summary of the method: as §1
[3] = system: A549; experiment: Antiproliferative activity against human A549 cells after 72 hrs by CCK-8 assay; format: functional, cell-based; conditions: A549, 72 h; summary of the method: as §1
[4] = system: L02; experiment: Antiproliferative activity against human L02 cells after 72 hrs by CCK-8 assay; format: cell-based; conditions: L02, 72 h; summary of the method: as §1
[5] = system: CNE; experiment: Antiproliferative activity against human CNE cells after 72 hrs by CCK-8 assay; format: functional, cell-based; summary of the method: as §1
[6] = system: MCF7; experiment: Induction of apoptosis in human MCF7 cells assessed as nuclear fragmentation at 0.3 to 1.2 uM after 24 hrs by Hoechst 33342 staining-based fluorescence microscopic analysis; format: functional, cell-based
Summary of the method: (§2)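 MCF7 exposed to 0.3, 0.6 or 1.2 µM for 24 h, then stained with 5 µg/mL Hoechst 33342 for 20 min at 37 °C under 5% CO₂. Nuclear morphology (brightness, chromatin condensation, fragmentation) examined by fluorescence microscopy at ×100.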

[7] = system: MCF7; experiment: Induction of apoptosis in human MCF7 cells assessed as early apoptotic cells at 1.2 uM after 24 hrs by Annexin V-FITC/propidium iodide staining-based flow cytometric analysis (reference value: 0.816%); format: functional
[8] = system: MCF7; experiment: Cell cycle arrest in human MCF7 cells assessed as accumulation of cells S phase at 1.2 uM after 24 hrs by propidium iodide/RNase A staining-based flow cytometric analysis (reference value: 6.75%); format: functional
[9] = system: MCF7; experiment: Cell cycle arrest in human MCF7 cells assessed as accumulation of cells G1 phase at 1.2 uM after 24 hrs by propidium iodide/RNase A staining-based flow cytometric analysis (reference value: 60.6%); format: functional
[10] = system: MCF7; experiment: Cell cycle arrest in human MCF7 cells assessed as accumulation of cells S phase at 0.6 uM after 24 hrs by propidium iodide/RNase A staining-based flow cytometric analysis (reference value: 6.75%); format: functional
[11] = system: MCF7; experiment: Induction of apoptosis in human MCF7 cells assessed as viable cells at 1.2 uM after 24 hrs by Annexin V-FITC/propidium iodide staining-based flow cytometric analysis (reference value: 97.5%); format: functional; conditions: MCF7, 24 h, read-out: Activity
[12] = system: MCF7; experiment: Induction of apoptosis in human MCF7 cells assessed as increase in caspase9 activation at 0.3 to 1.2 uM after 72 hrs by Western blot analysis; format: functional, cell-based
Summary of the method: (§3)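 MCF7 exposed to 0.3, 0.6 or 1.2 µM for 72 h. Total protein (30 µg, BCA-quantified) run on SDS-PAGE and transferred to PVDF. Membranes blocked in 5% milk/TBS-0.05% Tween 20 for 2 h at room temperature, probed overnight at 4 °C with anti-cleaved caspase-3, caspase-9 and β-actin (loading control), then HRP anti-rabbit IgG; ECL detection.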

[13] = system: MCF7; experiment: Induction of apoptosis in human MCF7 cells assessed as viable cells at 0.6 uM after 24 hrs by Annexin V-FITC/propidium iodide staining-based flow cytometric analysis (reference value: 97.5%); format: functional; conditions: MCF7, 24 h, read-out: Activity
[14] = system: MCF7; experiment: Cell cycle arrest in human MCF7 cells assessed as accumulation of cells G2 phase at 0.6 uM after 24 hrs by propidium iodide/RNase A staining-based flow cytometric analysis (reference value: 35.08%); format: functional
[15] = system: MCF7; experiment: Induction of apoptosis in human MCF7 cells assessed as necrotic cells at 1.2 uM after 24 hrs by Annexin V-FITC/propidium iodide staining-based flow cytometric analysis (reference value: 0.426%); format: functional
[16] = system: MCF7; experiment: Induction of apoptosis in human MCF7 cells assessed as late apoptotic cells at 0.3 uM after 24 hrs by Annexin V-FITC/propidium iodide staining-based flow cytometric analysis (reference value: 1.22%); format: functional
[17] = system: MCF7; experiment: Cell cycle arrest in human MCF7 cells assessed as accumulation of cells G1 phase at 0.3 uM after 24 hrs by propidium iodide/RNase A staining-based flow cytometric analysis (reference value: 60.6%); format: functional
[18] = system: MCF7; experiment: Cell cycle arrest in human MCF7 cells assessed as accumulation of cells G1 phase at 0.6 uM after 24 hrs by propidium iodide/RNase A staining-based flow cytometric analysis (reference value: 60.6%); format: functional
[19] = system: MCF7; experiment: Induction of apoptosis in human MCF7 cells assessed as necrotic cells at 0.3 uM after 24 hrs by Annexin V-FITC/propidium iodide staining-based flow cytometric analysis (reference value: 0.426%); format: functional
[20] = system: MCF7; experiment: Cell cycle arrest in human MCF7 cells assessed as accumulation of cells S phase after 24 hrs by propidium iodide/RNase A staining-based flow cytometric analysis; format: functional
[21] = system: MCF7; experiment: Cell cycle arrest in human MCF7 cells assessed as accumulation of cells G2 phase at 1.2 uM after 24 hrs by propidium iodide/RNase A staining-based flow cytometric analysis (reference value: 35.08%); format: functional
[22] = system: MCF7; experiment: Cell cycle arrest in human MCF7 cells assessed as accumulation of cells G2 phase at 0.3 uM after 24 hrs by propidium iodide/RNase A staining-based flow cytometric analysis (reference value: 35.08%); format: functional
[23] = system: MCF7; experiment: Induction of apoptosis in human MCF7 cells assessed as late apoptotic cells at 1.2 uM after 24 hrs by Annexin V-FITC/propidium iodide staining-based flow cytometric analysis (reference value: 1.22%); format: functional
[24] = system: MCF7; experiment: Induction of apoptosis in human MCF7 cells assessed as increase in caspase3 activation at 0.3 to 1.2 uM after 72 hrs by Western blot analysis; format: functional, cell-based; summary of the method: as §3
[25] = system: MCF7; experiment: Induction of apoptosis in human MCF7 cells assessed as nuclear condensation at 0.3 to 1.2 uM after 24 hrs by Hoechst 33342 staining-based fluorescence microscopic analysis; format: functional, cell-based; summary of the method: as §2
[26] = system: MCF7; experiment: Cell cycle arrest in human MCF7 cells assessed as accumulation of cells S phase at 0.3 uM after 24 hrs by propidium iodide/RNase A staining-based flow cytometric analysis (reference value: 6.75%); format: functional
[27] = system: MCF7; experiment: Induction of apoptosis in human MCF7 cells assessed as viable cells at 0.3 uM after 24 hrs by Annexin V-FITC/propidium iodide staining-based flow cytometric analysis (reference value: 97.5%); format: functional; conditions: MCF7, 24 h, read-out: Activity
[28] = system: MCF7; experiment: Induction of apoptosis in human MCF7 cells assessed as necrotic cells at 0.6 uM after 24 hrs by Annexin V-FITC/propidium iodide staining-based flow cytometric analysis (reference value: 0.426%); format: functional
[29] = system: MCF7; experiment: Induction of apoptosis in human MCF7 cells assessed as early apoptotic cells at 0.6 uM after 24 hrs by Annexin V-FITC/propidium iodide staining-based flow cytometric analysis (reference value: 0.816%); format: functional
[30] = system: MCF7; experiment: Induction of apoptosis in human MCF7 cells assessed as improved staining brightness at 0.3 to 1.2 uM after 24 hrs by Hoechst 33342 staining-based fluorescence microscopic analysis; format: functional, cell-based; summary of the method: as §2
[31] = system: MCF7; experiment: Induction of apoptosis in human MCF7 cells assessed as late apoptotic cells at 0.6 uM after 24 hrs by Annexin V-FITC/propidium iodide staining-based flow cytometric analysis (reference value: 1.22%); format: functional
[32] = system: MCF7; experiment: Induction of apoptosis in human MCF7 cells assessed as early apoptotic cells at 0.3 uM after 24 hrs by Annexin V-FITC/propidium iodide staining-based flow cytometric analysis (reference value: 0.816%); format: functional

SMILES: FC(F)(F)c1cc2cc(c1)Nc1nccc(n1)Nc1cc(cc(C(F)(F)F)c1)Nc1nccc(n1)N2
IC50 [1]: 5.38 µM
IC50 [2]: 1.43 µM
IC50 [3]: 2.05 µM
IC50 [4]: 20.4 µM
IC50 [5]: 15.6 µM

SMILES: Cc1cnc2nc1Nc1cc(cc(N3CCCC3)c1)Nc1ncc(C)c(n1)Nc1cc(cc(N3CCCC3)c1)N2
IC50 [1]: 4.9 µM
IC50 [2]: 7.21 µM
IC50 [3]: 4.25 µM
IC50 [4]: 30.8 µM
IC50 [5]: > 50 µM

SMILES: c1cc2cc(c1)Nc1nccc(n1)Nc1cccc(c1)Nc1nccc(n1)N2
IC50 [1]: > 50 µM
IC50 [2]: > 50 µM
IC50 [3]: > 50 µM
IC50 [4]: > 50 µM
IC50 [5]: > 50 µM

SMILES: Clc1cnc2nc1Nc1cccc(c1)Nc1ncc(Cl)c(n1)Nc1cccc(c1)N2
IC50 [1]: > 50 µM
IC50 [2]: > 50 µM
IC50 [3]: > 50 µM
IC50 [4]: > 50 µM
IC50 [5]: > 50 µM

SMILES: Cc1cnc2nc1Nc1cc(cc(N3CCOCC3)c1)Nc1ncc(C)c(n1)Nc1cc(cc(N3CCOCC3)c1)N2
IC50 [1]: > 50 µM
IC50 [2]: > 50 µM
IC50 [3]: > 50 µM
IC50 [4]: > 50 µM
IC50 [5]: > 50 µM

SMILES: Cc1cnc2nc1Nc1cccc(c1)Nc1ncc(C)c(n1)Nc1cccc(c1)N2
IC50 [1]: 18.8 µM
IC50 [2]: 17.5 µM
IC50 [3]: 7.42 µM
IC50 [4]: 9.89 µM
IC50 [5]: 23.7 µM

SMILES: c1cc2nc(n1)Nc1cc(cc(N3CCCC3)c1)Nc1ccnc(n1)Nc1cc(cc(N3CCCC3)c1)N2
Activity [6]: Active
IC50 [1]: 0.58 µM
Activity [7]: 26.6%
IC50 [2]: 1.82 µM
Activity [8]: 38.08%
Activity [9]: 52.9%
Activity [10]: 17.49%
viability at 1.2 µM [11]: 69.1%
Activity [12]: Active
viability at 0.6 µM [13]: 73.8%
Activity [14]: 25.13%
Activity [15]: 0.232%
Activity [16]: 1.35%
IC50 [3]: 0.94 µM
Activity [17]: 55.71%
Activity [18]: 56.54%
IC50 [4]: 25.6 µM
Activity [19]: 0.148%
Activity [20]: Dose-dependent effect
Activity [21]: 7.88%
Activity [22]: 34.8%
Activity [23]: 4.2%
Activity [24]: Active
Activity [25]: Active
Activity [26]: 11.54%
viability at 0.3 µM [27]: 92.7%
IC50 [5]: 46.5 µM
Activity [28]: 0.197%
Activity [29]: 23.2%
Activity [30]: Active
Activity [31]: 2.86%
Activity [32]: 5.76%

SMILES: c1cc2nc(n1)Nc1cc(cc(N3CCOCC3)c1)Nc1ccnc(n1)Nc1cc(cc(N3CCOCC3)c1)N2
IC50 [1]: > 50 µM
IC50 [2]: > 50 µM
IC50 [3]: > 50 µM
IC50 [4]: > 50 µM
IC50 [5]: > 50 µM

The next lines start with results.

IC50 [1]: > 50 µM
IC50 [2]: > 50 µM
IC50 [3]: > 50 µM
SMILES: COc1cnc2nc1Nc1cccc(c1)Nc1ncc(OC)c(n1)Nc1cccc(c1)N2
IC50 [4]: > 50 µM
IC50 [5]: > 50 µM

IC50 [1]: 0.48 µM
IC50 [2]: 0.89 µM
IC50 [3]: 0.63 µM
SMILES: COc1cccc2c1C(=O)c1c(O)c3c(c(O)c1C2=O)C[C@@](O)(C(=O)CO)C[C@@H]3O[C@H]1C[C@H](N)[C@H](O)[C@H](C)O1 [DOXORUBICIN]
IC50 [4]: 0.88 µM
IC50 [5]: 0.22 µM

IC50 [1]: > 50 µM
IC50 [2]: > 50 µM
IC50 [3]: > 50 µM
SMILES: COc1cnc2nc1Nc1cc(cc(N3CCOCC3)c1)Nc1ncc(OC)c(n1)Nc1cc(cc(N3CCOCC3)c1)N2
IC50 [4]: > 50 µM
IC50 [5]: > 50 µM
